Measurements from ChEMBL document CHEMBL2046437, “In vitro stability and in vivo anti-inflammatory efficacy of synthetic jasmonates” (Bioorg Med Chem, 2012).
Activity calls are given as the source filed them. No cut-off for these calls is given here.

Columns and labels:
RAW264.7 [1] = assay: Selectivity index, ratio of TC50 for mouse RAW264.7 cells to EC50 for antiinflammatory activity in LPS-activated mouse RAW264.7 cells; format: functional
[2] = Cytotoxicity in mouse RAW264.7 cells after 24 hrs by MTT assay; format: cell-based; details: read-out: TC50
Method in brief: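 RAW264.7 cells in DMEM with 10% FBS were treated for 24 h, then incubated with MTT for 4 h. Formazan was dissolved in DMSO for 30 min and absorbance read at 540 nm. TC50 reported as mean ± SD of triplicate experiments.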

[3] = Stability in presence of porcine liver esterase assessed as esterase-mediated compound hydrolysis by measuring ratio of intact compounds and their corresponding acids in pH 7.4 phosphate buffer at 37 degC at 30 mins post incubation by RP-HPLC; format: ADME; details: pig, isolated protein, pH 7.4, 0.5 h
Method in brief: (§1)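 About 0.5 mg ester was incubated with 50 µL porcine liver esterase stock in 0.01 M phosphate buffer (pH 7.4, 1 mL) plus 10 µL acetone at 37 °C. Intact ester/acid peak-area ratio given as mean ± SD of two experiments.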

RAW264.7 [4] = assay: Antiinflammatory activity in LPS-activated mouse RAW264.7 cells assessed as inhibition of nitric oxide production incubated for 24 hrs by ELISA; format: functional, cell-based; details: RAW264.7, 24 h, in the assay text read “by Griess reagent method” for “by ELISA”
Method in brief: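 RAW264.7 macrophages (DMEM, 10% FBS, penicillin/streptomycin, 37 °C, 5% CO2) treated with LPS plus compounds for 24 h. Nitrite in supernatant measured by Griess reagent (10 min, room temperature, dark), absorbance 540 nm, quantified against sodium nitrite standard curve. EC50 reported from triplicate experiments, mean ± SD.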

[5] = Stability in presence of porcine liver esterase assessed as esterase-mediated compound hydrolysis by measuring ratio of intact compounds and their corresponding acids in pH 7.4 phosphate buffer at 37 degC at 60 mins post incubation by RP-HPLC; format: ADME; details: pig, isolated protein, pH 7.4, 1 h; method in brief: as §1
Rattus norvegicus [6] = assay: Antiinflammatory activity in Sprague-Dawley rat assessed as inhibition of carrageenan-induced paw edema at 50 mg/kg, ip dosed 30 mins before carrageenan challenge; format: functional, organism-based; set-up: dose 50 mg/kg
Method in brief: (§2)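 Male Sprague–Dawley rats (140–160 g, 5 weeks old) received a single intraperitoneal dose in 5% cremophor/5% ethanol in PBS, with vehicle as control. 30 min later, 0.1 mL of 1% carrageenan in saline was injected subplantar into the right hind paw, with saline in the left. Paw volume was measured by plethysmometer at 0, 0.5, 1, 2, 4, 6 and 24 h.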

Rattus norvegicus [7] = assay: Antiinflammatory activity in Sprague-Dawley rat assessed as inhibition of carrageenan-induced paw edema at 50 mg/kg, ip dosed 30 mins before carrageenan challenge measured before 6 hrs post carrageenan challenge; format: functional, organism-based; set-up: dose 50 mg/kg; method in brief: as §2
Rattus norvegicus [8] = assay: Antiinflammatory activity in Sprague-Dawley rat assessed as inhibition of carrageenan-induced paw edema at 50 mg/kg, ip dosed 30 mins before carrageenan challenge measured at 24 hrs post carrageenan challenge; format: functional; method in brief: as §2
Rattus norvegicus [9] = assay: Antiinflammatory activity in Sprague-Dawley rat assessed as inhibition of carrageenan-induced paw edema at 25 mg/kg, ip dosed 30 mins before carrageenan challenge measured at 24 hrs post carrageenan challenge; format: functional; details: route intraperitoneal; method in brief: as §2
Rattus norvegicus [10] = assay: Antiinflammatory activity in Sprague-Dawley rat assessed as inhibition of carrageenan-induced paw edema at 25 mg/kg, ip dosed 30 mins before carrageenan challenge measured before 6 hrs post carrageenan challenge; format: functional, organism-based; set-up: dose 25 mg/kg; method in brief: as §2

Compound	Ratio (RAW264.7 [1])	CC50 at 24 h [2]	Ratio [3]	EC50 (RAW264.7 [4])	Ratio [5]	Activity (Rattus norvegicus [6])	Activity (Rattus norvegicus [7])	inhibition (Rattus norvegicus [8])	inhibition in vivo at 50 mg/kg (Rattus norvegicus [8]; route intraperitoneal)	inhibition in vivo at 25 mg/kg (Rattus norvegicus [9])	Activity (Rattus norvegicus [10])
CC/C=C\C[C@H]1C(=O)C=C[C@H]1CC(=O)OCCCCC	1	37 µM	0	25 µM							
CC/C=C\C[C@H]1C(=O)C=C[C@H]1CC(=O)OC(C)CC (stereo not given in full)	2	53 µM	0.4	22 µM	0.1						
CC/C=C\C[C@H]1C(=O)C=C[C@H]1CC(=O)OCCOC	6	160 µM	0.1	27 µM	0						
CC/C=C\C[C@H]1C(=O)C=C[C@H]1CC(=O)OC(C)(C)C	1	33 µM	11.2	20 µM	9.8						
CC/C=C\C[C@H]1C(=O)C(Cl)=C[C@H]1CC(=O)OC(C)(C)C	13.9	11.5 µM		0.83 µM		Active	inactive	Active			
CC/C=C\C[C@H]1C(=O)C=C[C@H]1CC(=O)OCCOCCOCCOC	5	163 µM	0.3	35 µM	0						
CC/C=C\C[C@H]1C(=O)C=C[C@H]1CC(=O)OCCC	1	35 µM	0	23 µM							
CC/C=C\C[C@H]1C(=O)C=C[C@H]1CC(=O)OCCCC	1	31 µM	0	23 µM							
CC/C=C\C[C@H]1C(=O)C=C[C@H]1CC(=O)OCCO	7	161 µM	1.7	24 µM	0.7						
CC/C=C\C[C@H]1C(=O)C=C[C@H]1CC(=O)OCCOCCO	5	166 µM	5.9	36 µM	3.1						
CC/C=C\C[C@H]1C(=O)C=C[C@H]1CC(=O)Oc1ccc(O)cc1	2	49 µM	0	23 µM							
CC/C=C\C[C@H]1C(=O)C=C[C@H]1CC(=O)OCCOCCOC	5	161 µM	0.3	33 µM	0						
CC/C=C\CC1C(=O)C=CC1CC(=O)OC (stereo not given)	7	140 µM	0.1	19 µM	0						
CC/C=C\C[C@H]1C(=O)C(Cl)=C[C@H]1CC(=O)OCCO	10.8	6.25 µM		0.58 µM		Active	inactive		62.4%		
CC/C=C\C[C@H]1C(=O)C=C[C@H]1CC(=O)OC(C)c1ccccc1 (stereo not given in full)	2	31 µM	1.4	18 µM	0.4						
CC/C=C\C[C@H]1C(=O)C(Cl)=C[C@H]1CC(=O)OC1CCCCC1	14.9	9.69 µM		0.65 µM							
CC/C=C\C[C@H]1C(=O)C=C[C@H]1CC(=O)OC1CCCCC1	2	31 µM	4.1	22 µM	1.1						
CC/C=C\C[C@H]1C(=O)C=C[C@H]1CC(=O)OCCOCCOCCO	4	162 µM	7.6	42 µM	3.5						
COc1ccc2c(c1)c(CC(=O)O)c(C)n2C(=O)c1ccc(Cl)cc1 [INDOMETHACIN]										57.1%	Active
CC/C=C\C[C@H]1C(=O)C=C[C@H]1CC(=O)Oc1ccccc1OC	5	161 µM	0	32 µM							
CC/C=C\C[C@H]1C(=O)C=C[C@H]1CC(=O)Oc1ccccc1	5	158 µM	0	33 µM							
CC/C=C\C[C@H]1C(=O)C=C[C@H]1CC(=O)OCC	7	146 µM	0	20 µM							
CC/C=C\C[C@H]1C(=O)C=C[C@H]1CC(=O)OC(C)COC (stereo not given in full)	7	161 µM	0.5	23 µM	0.2						
CC/C=C\C[C@H]1C(=O)C=C[C@H]1CC(=O)OCc1ccccc1	1	31 µM	0.2	20 µM	0						
CC/C=C\C[C@H]1C(=O)C=C[C@H]1CC(=O)OC(C)C	3	58 µM	0.5	20 µM	0.1						
